Tests used:
Mus musculus [1] = species on record: Mus musculus; test: Antagonism of tetrabenazine (TBZ)-induced depression in mice measured for ptosis; assay type: functional
Outline: (§1)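 Nonfasted male Swiss Webster mice, 18–24 g, ten per dose level and in saline controls. Test compound given ip 30 min before tetrabenazine 32 mg/kg ip; dose expressed as free base. Motor activity and ptosis scored. Control response ≤90% corrected by Abbott's formula.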

Mus musculus [2] = species on record: Mus musculus; test: Antagonism of tetrabenazine (TBZ)-induced depression measured in mice by motor activity; assay type: functional; outline: as §1
Mus musculus [3] = species on record: Mus musculus; test: Gross behavioral effects ascertained in mice; W indicates weak stimulant or depressant activity of little significance.; assay type: functional, organism-based
Outline: (§2)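 Male Swiss Webster mice, 18–24 g, three per dose, given ip doses of 1, 3, 10, 30, 100 and 300 mg/kg. Observed for gross behavior and held for 4 days. Scored as weak (W), stimulant (S), depressant (D) or convulsant (C).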

[4] = target: Sodium-dependent dopamine transporter (Rattus norvegicus) (UniProt P23977); test: Ability to inhibit the uptake of [3H]dopamine (DA) 0.1 uM concentration at rat brain synaptosomes; assay type: functional, subcellular
Chain of Sodium-dependent dopamine transporter (Rattus norvegicus) (P23977 whole entry): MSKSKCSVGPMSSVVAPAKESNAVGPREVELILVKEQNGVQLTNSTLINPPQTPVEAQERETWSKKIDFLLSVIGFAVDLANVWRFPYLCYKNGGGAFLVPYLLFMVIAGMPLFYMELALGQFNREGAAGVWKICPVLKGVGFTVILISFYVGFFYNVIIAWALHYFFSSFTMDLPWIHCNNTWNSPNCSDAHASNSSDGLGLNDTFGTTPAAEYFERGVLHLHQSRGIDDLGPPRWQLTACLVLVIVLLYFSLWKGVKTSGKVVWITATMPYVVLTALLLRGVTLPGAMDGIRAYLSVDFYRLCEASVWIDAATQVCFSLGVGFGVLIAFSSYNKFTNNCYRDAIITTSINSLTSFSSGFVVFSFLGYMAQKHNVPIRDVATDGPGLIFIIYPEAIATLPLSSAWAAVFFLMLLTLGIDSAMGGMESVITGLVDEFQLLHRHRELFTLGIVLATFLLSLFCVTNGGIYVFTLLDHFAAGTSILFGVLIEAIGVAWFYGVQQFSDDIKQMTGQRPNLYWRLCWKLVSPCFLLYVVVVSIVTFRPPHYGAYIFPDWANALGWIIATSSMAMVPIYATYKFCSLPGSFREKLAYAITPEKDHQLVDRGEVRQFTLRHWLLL
Outline: (§3)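 Male Wistar rat brain synaptosomes (P2 fraction): hypothalamus for NE, striatum for DA, cerebral cortex for 5-HT. Buffer is Tris- or HEPES-buffered salt medium with glucose, ascorbate and nialamide, pH 7.4 at 37 °C. Preincubated 10 min at 37 °C with compound. Uptake started with [3H]NE 100–300 nM, [3H]DA 50–300 nM or [3H]5-HT 100–200 nM, incubated 3 min (DA) or 6–10 min (NE, 5-HT). Blanks held on ice. Filtered, counted by scintillation.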

[5] = target: Norepinephrine transporter (Rattus norvegicus) (UniProt Q9WTR4); test: Ability to inhibit the uptake of [3H]norepinephrine (NE) 0.1 uM concentration at rat brain synaptosomes; assay type: functional, subcellular; outline: as §3
Chain of Norepinephrine transporter (Rattus norvegicus) (Q9WTR4 as listed by the source): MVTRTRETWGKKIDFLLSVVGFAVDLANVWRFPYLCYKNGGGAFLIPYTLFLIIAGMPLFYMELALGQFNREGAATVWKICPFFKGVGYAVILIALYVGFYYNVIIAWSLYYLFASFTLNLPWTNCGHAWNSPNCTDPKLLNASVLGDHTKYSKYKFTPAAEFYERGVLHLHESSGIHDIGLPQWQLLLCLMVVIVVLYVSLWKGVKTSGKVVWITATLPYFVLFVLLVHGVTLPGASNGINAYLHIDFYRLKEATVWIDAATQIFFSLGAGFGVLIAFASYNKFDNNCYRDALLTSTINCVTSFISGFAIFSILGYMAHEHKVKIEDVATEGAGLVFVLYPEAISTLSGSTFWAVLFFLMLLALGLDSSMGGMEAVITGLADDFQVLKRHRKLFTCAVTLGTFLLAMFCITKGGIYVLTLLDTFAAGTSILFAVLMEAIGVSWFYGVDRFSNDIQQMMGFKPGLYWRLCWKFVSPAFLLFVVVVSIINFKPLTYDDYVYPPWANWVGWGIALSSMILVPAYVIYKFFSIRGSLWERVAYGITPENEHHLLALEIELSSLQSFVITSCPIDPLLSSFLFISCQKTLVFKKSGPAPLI

[6] = target: Sodium-dependent serotonin transporter (Rattus norvegicus) (UniProt P31652); test: Ability to inhibit the uptake of [3H]- serotonin(5-HT) 0.1 uM concentration at rat brain synaptosomes; assay type: functional, subcellular; outline: as §3
Chain of Sodium-dependent serotonin transporter (Rattus norvegicus) (P31652 whole entry): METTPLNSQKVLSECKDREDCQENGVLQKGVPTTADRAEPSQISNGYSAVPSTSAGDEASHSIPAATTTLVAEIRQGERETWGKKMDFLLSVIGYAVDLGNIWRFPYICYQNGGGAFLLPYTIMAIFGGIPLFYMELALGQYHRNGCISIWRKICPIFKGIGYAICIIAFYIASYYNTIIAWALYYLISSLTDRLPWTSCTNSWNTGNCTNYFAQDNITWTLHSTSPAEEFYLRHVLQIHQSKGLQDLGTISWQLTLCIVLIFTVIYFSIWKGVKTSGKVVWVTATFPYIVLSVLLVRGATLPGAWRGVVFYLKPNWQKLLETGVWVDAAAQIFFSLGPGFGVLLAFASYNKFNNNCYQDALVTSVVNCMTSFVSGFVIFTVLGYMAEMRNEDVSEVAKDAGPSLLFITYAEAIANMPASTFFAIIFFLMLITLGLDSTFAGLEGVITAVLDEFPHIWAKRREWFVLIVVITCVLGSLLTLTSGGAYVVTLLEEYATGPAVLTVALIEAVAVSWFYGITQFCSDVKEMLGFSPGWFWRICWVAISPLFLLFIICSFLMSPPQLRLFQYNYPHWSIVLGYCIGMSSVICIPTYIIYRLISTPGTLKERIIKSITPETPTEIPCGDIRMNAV

[7] = target: Sodium-dependent dopamine transporter (Rattus norvegicus, UniProt P23977); test: Inhibition of the uptake of tritiated dopamine (DA) in rat synaptosomes; assay type: subcellular, Brain
Chain of Sodium-dependent dopamine transporter (P23977 whole entry): as the sequence (P23977 whole entry) above

[8] = target: T1, Adrenergic receptor alpha-1 (Rattus norvegicus, UniProt P15823+P23944+P43140); test: Binding affinity towards alpha-1 adrenergic receptor; assay type: protein assay
T1 sequence (P15823 whole entry): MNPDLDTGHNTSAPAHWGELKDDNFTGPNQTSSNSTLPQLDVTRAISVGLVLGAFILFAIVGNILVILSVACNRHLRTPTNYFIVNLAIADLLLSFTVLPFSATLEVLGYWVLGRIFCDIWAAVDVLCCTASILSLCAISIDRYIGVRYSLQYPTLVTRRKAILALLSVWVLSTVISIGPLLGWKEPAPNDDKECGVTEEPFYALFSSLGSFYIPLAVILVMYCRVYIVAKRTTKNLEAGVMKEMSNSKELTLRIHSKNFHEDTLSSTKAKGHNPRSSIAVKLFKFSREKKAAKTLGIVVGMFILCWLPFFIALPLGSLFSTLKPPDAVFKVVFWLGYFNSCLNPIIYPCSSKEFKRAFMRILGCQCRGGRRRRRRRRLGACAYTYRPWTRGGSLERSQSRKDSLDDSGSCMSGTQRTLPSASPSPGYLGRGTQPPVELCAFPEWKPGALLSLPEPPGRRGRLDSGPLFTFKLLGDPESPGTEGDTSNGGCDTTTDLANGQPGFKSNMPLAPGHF
T1 sequence (P23944 whole entry): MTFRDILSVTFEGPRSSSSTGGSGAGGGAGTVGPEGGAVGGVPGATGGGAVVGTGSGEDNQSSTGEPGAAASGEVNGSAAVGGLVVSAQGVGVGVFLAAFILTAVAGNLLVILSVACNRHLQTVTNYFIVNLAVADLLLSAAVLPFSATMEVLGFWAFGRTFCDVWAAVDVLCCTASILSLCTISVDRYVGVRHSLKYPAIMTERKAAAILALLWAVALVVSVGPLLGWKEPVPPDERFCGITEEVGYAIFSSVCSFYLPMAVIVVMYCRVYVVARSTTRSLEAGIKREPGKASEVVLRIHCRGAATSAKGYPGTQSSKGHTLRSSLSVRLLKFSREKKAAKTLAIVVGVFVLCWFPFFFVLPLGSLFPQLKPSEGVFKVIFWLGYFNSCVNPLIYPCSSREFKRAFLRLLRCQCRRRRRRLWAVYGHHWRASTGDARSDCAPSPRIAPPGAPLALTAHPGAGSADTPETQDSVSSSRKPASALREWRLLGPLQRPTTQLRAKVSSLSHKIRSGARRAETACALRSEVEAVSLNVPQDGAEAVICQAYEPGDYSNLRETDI
T1 sequence (P43140 whole entry): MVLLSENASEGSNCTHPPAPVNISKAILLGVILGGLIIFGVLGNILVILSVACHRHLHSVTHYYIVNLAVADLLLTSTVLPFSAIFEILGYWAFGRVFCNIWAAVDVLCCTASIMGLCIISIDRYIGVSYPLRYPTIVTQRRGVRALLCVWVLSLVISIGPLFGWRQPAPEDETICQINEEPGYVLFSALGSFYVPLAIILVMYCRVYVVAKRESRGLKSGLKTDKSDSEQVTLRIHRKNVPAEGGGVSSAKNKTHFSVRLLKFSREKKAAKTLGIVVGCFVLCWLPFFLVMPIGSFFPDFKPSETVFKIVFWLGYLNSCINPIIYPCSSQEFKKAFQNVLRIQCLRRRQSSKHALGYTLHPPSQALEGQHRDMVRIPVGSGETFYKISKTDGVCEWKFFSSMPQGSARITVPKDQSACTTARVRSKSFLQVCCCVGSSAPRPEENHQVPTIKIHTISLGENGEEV

Mus musculus [9] = species on record: Mus musculus; test: Gross behavioral effects ascertained in mice; S indicates significant stimulant properties.; assay type: functional, organism-based; outline: as §2
[10] = target: Norepinephrine transporter (Rattus norvegicus, UniProt Q9WTR4); test: Inhibition of uptake of tritiated norepinephrine (NE) in rat synaptosomes; assay type: subcellular, Brain
Chain of Norepinephrine transporter (Q9WTR4 whole entry): as the sequence (Q9WTR4 as listed by the source) above

[11] = target: Sodium-dependent dopamine transporter (Rattus norvegicus) (UniProt P23977); test: Inhibition of tritiated dopamine (DA) uptake at 0.1 uM concentration; assay type: functional; outline: as §3

| SMILES | ED50 (Mus musculus [1]; Mus musculus, read-out: ED50) | ED50 (Mus musculus [2]; Mus musculus, read-out: ED50) | inhibition [4] | inhibition [5] | inhibition [6] | Ki [10] | also measured |
| --- | --- | --- | --- | --- | --- | --- | --- |
| CC(=O)Nc1ccc([C@@H]2CN3CCC[C@H]3c3ccccc32)cc1 | 1.8 mg/kg | 4.4 mg/kg | 57% | 27% |  |  | behavior (Mus musculus [3]): Weak |
| FC(F)(F)c1ccccc1[C@@H]1CN2CCC[C@H]2c2ccccc21 |  |  | 0% | 12% | 4% |  |  |
| c1ccc([C@@H]2CN3CCC[C@@H]3c3ccccc32)cc1 (stereo in doubt; (-)-7b) |  |  |  |  |  |  | ED50 (Mus musculus [1]): 8.3 mg/kg; ED50 (Mus musculus [2]): >30 mg/kg; Ki [7]: 1340 nM; Ki [8]: 262 nM |
| C#Cc1ccc([C@@H]2CN3CCC[C@@H]3c3ccccc32)cc1 | ~0.5 mg/kg | ~0.5 mg/kg |  |  |  |  | behavior (Mus musculus [9]): Significant stimulant |
| C[C@H]1[C@H](c2ccccc2)c2ccccc2[C@@H]2CCCN21 | 3.3 mg/kg | ~30 mg/kg | 17% | 62% | 15% |  | behavior (Mus musculus [3]): Weak |
| O=C(O)c1ccccc1[C@@H]1CN2CCC[C@@H]2c2ccccc21 |  |  | 3% | 0% | 6% |  |  |
| Br.Oc1cccc([C@@H]2CN3CCC[C@@H]3c3ccccc32)c1 | 0.11 mg/kg | > 10 mg/kg |  |  |  | 0.85 nM | behavior (Mus musculus [9]): Significant stimulant; Ki [7]: 10.1 nM |
| Br.c1ccc([C@@H]2Cc3ccccc3[C@@H]3CCCN23)cc1 | 0.87 mg/kg | > 30 mg/kg | 0% | 7% |  |  | behavior (Mus musculus [3]): Weak |
| Br.c1ccc([C@H]2CN3CCC[C@H]3c3[nH]c4ccccc4c32)cc1 | 0.3 mg/kg | 1.07 mg/kg |  |  |  | 2.3 nM | behavior (Mus musculus [9]): Significant stimulant; Ki [7]: 2.9 nM |
| Br.COc1cccc([C@@H]2CN3CCC[C@H]3c3ccccc32)c1 | > 60 mg/kg | > 60 mg/kg |  |  |  | 16.1 nM | behavior (Mus musculus [3]): Weak; inhibition [11]: 35% |
| Br.F[C@]1(c2ccccc2)CN2CCC[C@H]2c2ccccc21 | 1.2 mg/kg | ~3 mg/kg | 26% |  | 6% | 30.7 nM | behavior (Mus musculus [3]): Weak |
| Br.c1ccc([C@@H]2CN3CCCCC[C@H]3c3ccccc32)cc1 | ~40 mg/kg | ~40 mg/kg |  | 13% | 6% |  | behavior (Mus musculus [3]): Weak; inhibition [11]: 19% |
| Br.FC(F)(F)c1ccccc1[C@@H]1CN2CCC[C@@H]2c2ccccc21 | > 3 mg/kg | > 3 mg/kg | 14% | 42% | 2% |  |  |
| Cc1ccccc1[C@@H]1CN2CCC[C@H]2c2ccccc21 |  |  | -1% | 12% | -6% |  |  |
| FC(F)(F)c1cccc([C@@H]2CN3CCC[C@@H]3c3ccccc32)c1 (stereo in doubt; (-)-37b) |  |  |  |  |  | 2570 nM | Ki [7]: 7690 nM; Ki [8]: 30 nM |
| Br.Nc1ccc([C@@H]2CN3CCC[C@@H]3c3ccccc32)cc1 | ~0.01 mg/kg | ~0.02 mg/kg |  |  |  | 0.2 nM | behavior (Mus musculus [9]): Significant stimulant; Ki [7]: 0.86 nM |
| FC(F)(F)c1ccc([C@@H]2CN3CCC[C@H]3c3ccccc32)cc1 |  |  |  | -1% | 15% |  | inhibition [11]: 7% |
| Br.c1ccc([C@H]2CN3CCC[C@H]3c3ccsc32)cc1 | 0.79 mg/kg | 5 mg/kg |  |  |  | 1.4 nM | behavior (Mus musculus [9]): Significant stimulant; Ki [7]: 5.2 nM |
| c1ccc([C@@H]2CN3CCC[C@@H]3c3ccccc32)cc1 (stereo in doubt; (+)-7b) |  |  |  |  |  |  | ED50 (Mus musculus [1]): 0.05 mg/kg; ED50 (Mus musculus [2]): 0.59 mg/kg; Ki [7]: 4.4 nM; Ki [8]: 83 nM |
| FC(F)(F)c1cc([C@@H]2CN3CCC[C@H]3c3ccccc32)cc(C(F)(F)F)c1 |  |  | -3% | 0% | -3% |  |  |
| O=C(O)c1ccccc1[C@@H]1CN2CCC[C@H]2c2ccccc21 |  |  | 5% | 1% | 1% |  |  |
| N#Cc1ccccc1[C@@H]1CN2CCC[C@@H]2c2ccccc21 | > 3 mg/kg | > 3 mg/kg | 33% | 71% | 6% |  |  |
| FC(F)(F)c1cc([C@@H]2CN3CCC[C@@H]3c3ccccc32)cc(C(F)(F)F)c1 |  |  | 5% | 58% | 25% |  |  |
| c1ccc(C[C@@H]2CN3CCC[C@H]3c3ccccc32)cc1 |  |  | 15% | 100% | -3% |  |  |
| FC(F)(F)c1cccc([C@@H]2CN3CCC[C@@H]3c3cccc(Cl)c32)c1 |  |  | 8% |  | 5% | ~100 nM |  |
| Br.CCCCc1ccc([C@@H]2CN3CCC[C@H]3c3ccccc32)cc1 |  | > 30 mg/kg | 5% | 13% | 3% |  | behavior (Mus musculus [3]): Weak |

From ChEMBL document CHEMBL1123812, “Pyrroloisoquinoline antidepressants. 2. In-depth exploration of structure-activity relationships” (J Med Chem, 1987)
